Assay results from ChEMBL document CHEMBL1134486, “Synthesis and biological evaluation of purine-containing butenolides” (J Med Chem, 2001).

How the values were obtained:
[1] = tested on: HeLa; assay: Concentration required to cause microscopically visible change or disruption in about 50% of cell sheet of HeLa cells; format: functional, cell-based, Homo sapiens
Procedure, shortened: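 HeLa cells exposed to compounds at different concentrations; toxicity scored as morphological change, value is concentration causing microscopically visible change or disruption in about 50% of the cell sheet; mean of duplicate determinations.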

[2] = tested on: HeLa; assay: Ability to inhibit cytopathogenicity of thymidine kinase-deficient (TK-) strain of Varicella zoster virus (YS/R) in HeLa cell culture; format: functional, cell-based; conditions: Homo sapiens
Procedure, shortened: (§1)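 Inhibition of virus-induced cytopathogenicity measured in HeLa cell culture; IC50 derived by linear regression, mean of duplicate determinations.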

[3] = tested on: HeLa; assay: Ability to inhibit cytopathogenicity of thymidine kinase-positive(TK+) strain of Varicella zoster virus (YS) in HeLa cell culture; format: functional, cell-based; conditions: Homo sapiens; procedure, shortened: as §1
[4] = tested on: HeLa; assay: Ability to inhibit cytopathogenicity of herpes simplex type 1 virus (KOS) in HeLa cell culture; format: functional, cell-based; conditions: Homo sapiens; procedure, shortened: as §1
[5] = tested on: HeLa; assay: Ability to inhibit cytopathogenicity of herpes simplex type 2 virus (G) in HeLa cell culture; conditions: Homo sapiens
[6] = Anticancer activity carried out in vitro against human T-lymphocyte Molt4/C8; format: functional, cell-based; conditions: MOLT-4
Procedure, shortened: (§2)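 Cells grown in DMEM with 10% FBS, 2.0 mM glutamine, penicillin/streptomycin, 5% CO2, 37 °C; exponential-phase cells (200 cells/mL) given compounds at various concentrations, counted at 24, 48, 72 h; IC50 for 50% proliferation inhibition at 72 h from dose-response curves of two independent experiments.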

[7] = Anticancer activity carried out in vitro against human T-lymphocyte CEM/0; format: functional; conditions: CCRF-CEM; procedure, shortened: as §2
[8] = tested on: MCF7; assay: Anticancer activity carried out in vitro against breast carcinoma MCF-7; format: functional, cell-based; conditions: Homo sapiens; procedure, shortened: as §2
[9] = tested on: P388; assay: Anticancer activity carried out in vitro against murine leukemia P388; format: functional, cell-based; conditions: Mus musculus; procedure, shortened: as §2
[10] = tested on: L1210; assay: Anticancer activity carried out in vitro against murine leukemia L1210; format: functional, cell-based; conditions: Mus musculus; procedure, shortened: as §2
[11] = biological target: T1, Adenosine deaminase (Bos taurus, UniProt P56658); assay: Rate of deamination in the presence of calf mucosal adenosine deaminase (ADA)
T1 sequence (P56658 whole entry): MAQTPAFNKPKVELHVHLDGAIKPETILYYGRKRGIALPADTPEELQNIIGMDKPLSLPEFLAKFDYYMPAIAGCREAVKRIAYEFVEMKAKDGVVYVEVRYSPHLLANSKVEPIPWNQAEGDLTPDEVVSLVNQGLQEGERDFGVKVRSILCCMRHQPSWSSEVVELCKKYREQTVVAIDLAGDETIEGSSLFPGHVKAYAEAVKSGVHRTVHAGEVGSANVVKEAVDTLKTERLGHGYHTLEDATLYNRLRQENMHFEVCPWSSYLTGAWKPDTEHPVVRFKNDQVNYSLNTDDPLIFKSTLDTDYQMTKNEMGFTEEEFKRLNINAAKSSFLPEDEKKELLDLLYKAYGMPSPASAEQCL
Procedure, shortened: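 Deamination rates followed with calf mucosal ADA (EC 3.5.4.4) in buffer solutions; Km and Vmax relative to adenosine as substrate; inhibition (Ki) assessed with adenosine as substrate.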

SMILES | IC50 ([1]; Homo sapiens, HeLa) [µM] | IC50 [2] [µM] | IC50 [3] [µM] | IC50 [4] [µM] | IC50 [5] [nM] | IC50 [6] [µM] | IC50 [7] [µM] | IC50 [8] [µM] | IC50 [9] [µM] | IC50 [10] [µM] | Ki [11] [µM] | IC50 ([1]; hela) [µM]
Nc1nc2c(ncn2COCCO)c(=O)[nH]1 [ACYCLOVIR] | 254 | 26.4 | 8.71 | 0.11 | 190 |  |  |  |  |  |  | 
COC1=C(OC)/C(=C/C(n2cnc3c(Cl)ncnc32)P(=O)(OC)OC)OC1=O (stereo not given) | 28.1 | 5.03 | 10.2 | 13.2 |  | 12.5 | 96 | 90.1 | 14.3 | 16.2 |  | 
COC1=C(OC)C(O)(CCn2cnc3c(N)ncnc32)OC1=O (stereo not given) | 157 | > 128 | > 128 | > 128 |  | > 120 | > 120 | > 120 | > 120 | > 120 | > 800 | 
O=C1O/C(=C/Cn2cnc3c(Cl)ncnc32)C(OCc2ccc([N+](=O)[O-])cc2)=C1OCc1ccc([N+](=O)[O-])cc1 | 17 | 34.7 | 37.5 | 28.4 |  | > 120 | > 120 | > 120 | > 120 | > 120 |  | 
COC1=C(OC)C(O)(CCn2cnc3c(Cl)ncnc32)OC1=O (stereo in doubt; (-)-4) |  |  |  |  |  |  |  |  |  |  |  | 132
COC1=C(OC)C(O)(CCn2cnc3c(Cl)ncnc32)OC1=O (racemic) | 149 | > 128 | > 128 | > 128 |  | > 120 | > 120 | > 120 | > 120 | > 120 |  | 
Nc1ccn([C@@H]2O[C@H](CO)[C@@H](O)[C@@H]2O)c(=O)n1 [CYTARABINE] |  |  |  |  |  | 0.65 | 0.78 | 1.03 | 0.14 | 0.17 |  | 

More lines, now with the values ahead:

IC50 ([1]; Homo sapiens, HeLa) [µM] | IC50 [2] [µM] | IC50 [3] [µM] | IC50 [4] [µM] | IC50 [5] [nM] | IC50 [6] [µM] | IC50 [7] [µM] | IC50 [8] [µM] | IC50 [9] [µM] | IC50 [10] [µM] | Ki [11] [µM] | IC50 ([1]; hela) [µM] | SMILES
20.2 | 0.89 | 6.32 | 7.24 |  | 6.16 | 5.04 | 14.2 | 7.42 | 6.03 |  |  | COC1=C(OCc2ccc([N+](=O)[O-])cc2)C(=O)O/C1=C/Cn1cnc2c(Cl)ncnc21
42.4 | 6.07 | 12.8 | 14.5 |  | 78.5 | 84.5 | > 120 | 2.67 | 93.4 | 316 |  | COC1=C(OC)/C(=C/Cn2cnc3c(N)ncnc32)OC1=O
23.4 | 1.62 | 5.92 | 10.9 |  | 5.97 | 4.71 | 16.9 | 8.12 | 4.52 |  |  | COC1=C(OC)/C(=C/Cn2cnc3c(Cl)ncnc32)OC1=O
19.3 | 1.03 | 4.4 | 9.83 |  | 7.35 | 3.98 | 15.4 | 6.49 | 5.81 |  |  | COC1=C(OCc2ccc([N+](=O)[O-])cc2)/C(=C\Cn2cnc3c(Cl)ncnc32)OC1=O
